Measured values collected from several papers.
Protocols differ between the studies behind these lines.
Target: Mitogen-activated protein kinase 14 (MAPK14, Homo sapiens, UniProt Q16539)

Compound	test	conditions	remaining binding [%]
CC(=O)c1c(NS(C)(=O)=O)c2cc(-c3ccc(Cl)cc3)c(-c3ccc(Cl)cc3Cl)nc2n(C)c1=O	cell-free assay, competition with immobilised ligand	1 µM	100
O=C(c1ccc(Nc2nccc(-c3cc4ccccc4s3)n2)cc1)N1CCC(N2CCCC2)CC1	binding, competition with immobilised ligand	1 µM	100
CNCc1ccccc1-c1csc([C@@H](C)Nc2nc(C)nc3cc(OC)c(OC)cc23)c1	cell-free assay, competition with immobilised ligand	1 µM	87
O=C(NCCCN1CCOCC1)c1ccc(Nc2ncc(Cl)c(-c3ccc(Cl)s3)n2)cc1	binding, competition with immobilised ligand	1 µM	100
COc1cnc(Nc2cccc(S(N)(=O)=O)c2)nc1N1CCN(c2ccccc2)C(=O)C1	binding, competition with immobilised ligand	1 µM	100
CN(c1nccc(-c2cnn3ncccc23)n1)C1CC1	binding	1 µM	100
C[C@@H]1CN(c2ccc3ncc(-c4ccc5[nH]nc(C6CC6)c5c4)n3n2)C[C@H](C)O1	binding, competition with immobilised ligand	0.5 µM	100
c1cnn2ncc(-c3ccnc(N4CCC45COC5)n3)c2c1	binding	1 µM	87
Nc1cnc(N2CCc3cc(S(=O)(=O)Nc4c(F)cc(Cl)cc4F)cc(N4CCCC4=O)c32)nc1	cell-free assay, competition with immobilised ligand	1 µM	100
C[C@H]1CCN(c2nccc(-c3cnn4ncccc34)n2)C1	binding	1 µM	100
N#Cc1ccccc1CSc1nnc2c(n1)[nH]c1ccccc12	binding, competition with immobilised ligand	10 µM	100
CN(C)c1nccc(-c2cnc3ncccn23)n1	binding	1 µM	100
O=C(O)[C@H]1[C@H](Cn2nnc3ccccc3c2=O)CC[C@@H]1C(=O)c1ccc(OCCC2CCOCC2)cc1	cell-free assay, competition with immobilised ligand	1 µM	85
O=C(Nc1c[nH]nc1C(=O)NC1CCNCC1)c1cc(F)cc(F)c1	binding, competition with immobilised ligand	1 µM	100
COc1ccc2cc(OCC3(C(=O)O)CN(C(=O)c4ccc(F)cc4)C3)ccc2c1	cell-free assay, competition with immobilised ligand	1 µM	100
COc1ccnn2ncc(-c3ccnc(N(C)C)n3)c12	binding	1 µM	87
